Data from ChEMBL document CHEMBL1128256, “Synthesis, biological evaluation, and structure analysis of a series of new 1,5-anhydrohexitol nucleosides” (J Med Chem, 1995).
Converted amounts (≈) assume the structure as drawn.

Experiments:
E6SM [1] = experiment: Tested for the minimum inhibitory concentration required to reduce herpes simplex virus type 2 (HSV-2) strain G induced cytopathogenicity by 50%.; type: functional; conditions: Homo sapiens
Method in brief: (§1)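 Inhibition of virus-induced cytopathogenicity in human embryonic skin-muscle (E6SM) fibroblasts seeded in 96-well trays. Viruses were HSV-1 (KOS, F, McIntyre), TK- HSV-1 B2006, TK-/TK+ HSV-1 clinical isolate VMW-1837 and HSV-2 (G, 196, Lyons). […] MCC is the lowest concentration giving microscopically detectable alteration of normal cell morphology; highest concentration tested was 400 µg/mL.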

E6SM [2] = experiment: Tested for the minimum inhibitory concentration required to reduce herpes simplex virus type 2 (HSV-2) strain Lyons induced cytopathogenicity by 50%.; type: functional; conditions: Homo sapiens; method in brief: as §1
HEL [3] = experiment: Tested for the cytotoxic concentration, required to reduce cell growth by 50% in human embryonic lung (HEL) cells.; type: functional
Method in brief: (§2)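 Virus plaque formation assay in human embryonic lung (HEL) cells seeded in 96-well trays. Targets were TK+ VZV (Oka, YS), TK- VZV (07/1, YS/R) and CMV (AD169, Davis). Value is the concentration that reduces plaque number by 50%. Cytotoxicity in HEL cells was taken as the concentration that reduces cell growth by 50%.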

E6SM [4] = experiment: Tested for the minimum inhibitory concentration required to reduce herpes simplex virus type 1 (HSV-1) strain McIntyre induced cytopathogenicity by 50%.; type: functional; conditions: Homo sapiens; method in brief: as §1
HEL [5] = experiment: Tested for the inhibitory concentration required to reduce TK+ Varicella-Zoster virus (TK+ VZV) strain OKA plaque formation by 50%.; type: functional, cell-based; conditions: Homo sapiens
E6SM [6] = experiment: Tested for the minimum inhibitory concentration required to reduce vaccinia virus(VV) induced cytopathogenicity by 50%.; type: functional; conditions: Homo sapiens
E6SM [7] = experiment: Tested for the minimum inhibitory concentration required to reduce vesicular stomatitis virus(VSV) induced cytopathogenicity by 50%; type: functional; conditions: Homo sapiens
E6SM [8] = experiment: Tested for the minimum inhibitory concentration required to reduce herpes simplex virus type 1 (HSV-1) strain KOS induced cytopathogenicity by 50%.; type: functional; conditions: Homo sapiens; method in brief: as §1
E6SM [9] = experiment: Tested for the minimum inhibitory concentration required to reduce herpes simplex virus type 1 (HSV-1) strain F induced cytopathogenicity by 50%.; type: functional; conditions: Homo sapiens; method in brief: as §1
E6SM [10] = experiment: Tested for the minimum inhibitory concentration required to reduce thymidine kinase deficient herpes simplex virus type 1 (TK- HSV-1) strain B2006 induced cytopathogenicity by 50%.; type: functional; conditions: Homo sapiens; method in brief: as §1
HEL [11] = experiment: Tested for the 50% inhibitory concentration required to reduce TK+ Varicella-Zoster virus (TK+ VZV) strain YS plaque formation by 50%; type: functional, cell-based; conditions: Homo sapiens; method in brief: as §2
E6SM [12] = experiment: Tested for the minimum cytotoxic concentration required to cause a microscopically detectable alteration of normal cell morphology in human embryonic skin muscle (E6SM) fibroblast cell cultures.; type: functional; method in brief: as §1
HEL [13] = experiment: Tested for the inhibitory concentration required to reduce cytomegalovirus (CMV) strain Davis plaque formation by 50%.; type: functional, cell-based; conditions: Homo sapiens; method in brief: as §2
HEL [14] = experiment: Tested for the inhibitory concentration required to reduce cytomegalovirus (CMV) strain AD-169 plaque formation by 50%.; type: functional, cell-based; conditions: Homo sapiens; method in brief: as §2
E6SM [15] = experiment: (§3) Tested for the minimum inhibitory concentration required to reduce herpes simplex virus type 2 (HSV-2) strain 196 induced cytopathogenicity by 50%.; type: functional; conditions: Homo sapiens; method in brief: as §1
HEL [16] = experiment: Tested for the inhibitory concentration required to reduce thymidine kinase deficient Varicella-Zoster virus (TK- VZV) strain 07/1 plaque formation by 50%.; type: functional, cell-based; conditions: Homo sapiens
HEL [17] = experiment: Tested for the inhibitory concentration required to reduce thymidine kinase deficient Varicella-Zoster virus (TK- VZV) strain YS/R plaque formation by 50%.; type: functional, cell-based; conditions: Homo sapiens
E6SM [18] = experiment: Tested for the minimum inhibitory concentration required to reduce herpes simplex virus type 1 (TK- / TK+ HSV-1) strain VMW-1837 induced cytopathogenicity by 50%.; type: functional; conditions: Homo sapiens; method in brief: as §1
E6SM [19] = experiment: as §3; type: functional; conditions: Homo sapiens; remark: listed apart in the source
Mus musculus = species on record: Mus musculus; experiment: Inhibition constant assumed to reflect the affinity for the transport site in mouse erythrocytes; type: functional
Method in brief: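 Thymidine influx competition in erythrocytes from male B6D2F1 mice, 10% hematocrit in buffered saline, room temperature. [methyl-3H]thymidine at 0.1, 0.2, 0.5 and 1 mM, alone or with inhibitor at 0.053–1.05 mM. Influx stopped after 3 s with NBMPR. Pellets extracted in 5% perchloric acid and counted by scintillation. Zero-time trapping subtracted. Duplicate samples. Ki from Dixon plot.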

HEL [20] = experiment: Tested for the inhibitory concentration required to reduce TK+ Varicella-Zoster virus (TK+ VZV) strain YS plaque formation by 50%; type: functional, cell-based; conditions: Homo sapiens
E6SM [21] = experiment: Tested for the minimum inhibitory concentration required to reduce herpes simplex virus type 2 (HSV-2) strain G induced cytopathogenicity by 50%; type: functional; conditions: Homo sapiens; method in brief: as §1
HEL [22] = experiment: Tested for the inhibitory concentration required to reduce TK+ Varicella-Zoster virus (TK+VZV) strain YS plaque formation by 50%; type: functional, cell-based; conditions: Homo sapiens; method in brief: as §2
HEL [23] = experiment: Tested for the inhibitory concentration required to reduce cytomegalovirus (CMV) strain AD-169 plaque formation by 50%; type: functional, cell-based; conditions: Homo sapiens; method in brief: as §2
HEL [24] = experiment: Tested for the inhibitory concentration required to reduce thymidine kinase deficient Varicella-Zoster virus (TK-VZV) strain 07/1 plaque formation by 50%; type: functional, cell-based; conditions: Homo sapiens; method in brief: as §2
E6SM [25] = experiment: Tested for the minimum inhibitory concentration required to reduce herpes simplex virus type 2 (HSV-2) strain Lyons induced cytopathogenicity by 50%; type: functional; conditions: Homo sapiens; method in brief: as §1
HEL [26] = experiment: Tested for the cytotoxic concentration, required to reduce cell growth by 50% in human embryonic lung (HEL) cells; type: functional; method in brief: as §2
HEL [27] = experiment: Tested for the inhibitory concentration required to reduce thymidine kinase deficient Varicella-Zoster virus (TK-VZV) strain YS/R plaque formation by 50%; type: functional, cell-based; conditions: Homo sapiens; method in brief: as §2
E6SM [28] = experiment: Tested for the minimum inhibitory concentration required to reduce herpes simplex virus type 1 (HSV-1) strain KOS induced cytopathogenicity by 50%; type: functional; conditions: Homo sapiens; method in brief: as §1
E6SM [29] = experiment: Tested for the minimum inhibitory concentration required to reduce thymidine kinase deficient herpes simplex virus type 1 (TK- HSV-1) strain B2006 induced cytopathogenicity by 50%; type: functional; conditions: Homo sapiens; method in brief: as §1
E6SM [30] = experiment: Tested for the minimum inhibitory concentration required to reduce herpes simplex virus type 2 (HSV-2) strain 196 induced cytopathogenicity by 50%; type: functional; conditions: Homo sapiens; method in brief: as §1
E6SM [31] = experiment: Tested for the minimum inhibitory concentration required to reduce herpes simplex virus type 1 (TK/ TK+HSV-1) strain VMW-1837 induced cytopathogenicity by 50%; type: functional; conditions: Homo sapiens; method in brief: as §1
E6SM [32] = experiment: Tested for the minimum cytotoxic concentration required to cause a microscopically detectable alteration of normal cell morphology in human embryonic skin muscle (E6SM) fibroblast cell cultures; type: functional
Method in brief: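 Cytotoxicity in human embryonic skin-muscle (E6SM) fibroblasts seeded in 96-well trays, scored microscopically as altered normal cell morphology. Tested up to 400 µg/mL.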

HEL [33] = experiment: Tested for the inhibitory concentration required to reduce TK+varicella-zoster virus (TK+ VZV) strain OKA plaque formation by 50%; type: functional, cell-based; conditions: Homo sapiens; method in brief: as §2
HEL [34] = experiment: Tested for the inhibitory concentration required to reduce cytomegalovirus (CMV) strain Davis plaque formation by 50%; type: functional, cell-based; conditions: Homo sapiens; method in brief: as §2
E6SM [35] = experiment: Tested for the minimum inhibitory concentration required to reduce herpes simplex virus type 1 (HSV-1) strain McIntyre induced cytopathogenicity by 50%; type: functional; conditions: Homo sapiens; method in brief: as §1

Row | SMILES | MIC (E6SM [1]) [µg/mL] | MIC (E6SM [2]) [µg/mL] | CC50 (HEL [3]) [µg/mL] | MIC (E6SM [4]) [µg/mL] | IC50 (HEL [5]) [µg/mL] | MIC (E6SM [6]) [µg/mL] | MIC (E6SM [7]) [µg/mL] | MIC (E6SM [8]) [µg/mL] | MIC (E6SM [9]) [µg/mL] | MIC (E6SM [10]) [µg/mL] | MCC (E6SM [12]) [µg/mL] | IC50 (HEL [13]) [µg/mL] | IC50 (HEL [14]) [µg/mL] | IC50 (HEL [16]) [µg/mL] | IC50 (HEL [17]) [µg/mL] | MIC (E6SM [18]) [µg/mL] | also measured
1 | O=c1[nH]c(=O)n([C@H]2C[C@H](O)[C@@H](CO)O2)cc1I [IDOXURIDINE] | 0.2 (≈ 0.565 µM) | 0.2 (≈ 0.565 µM) | > 50 | 1 (≈ 2.82 µM) | 0.17 (≈ 0.48 µM) | 0.7 (≈ 1.98 µM) | > 400 | 0.2 (≈ 0.565 µM) | 0.2 (≈ 0.565 µM) | 40 (≈ 113 µM) | > 400 | > 50 | 20 (≈ 56.5 µM) | 4 (≈ 11.3 µM) | 4 (≈ 11.3 µM) | 10 (≈ 28.2 µM) | IC50 (HEL [11]): 0.4 µg/mL (≈ 1.13 µM); MIC (E6SM [15]): 0.2 µg/mL (≈ 0.565 µM)
2 | O=c1[nH]c(=O)n([C@H]2C[C@H](O)[C@@H](CO)O2)cc1/C=C/Br [BRIVUDINE] | > 200 | 70 (≈ 210 µM) | > 50 | 0.2 (≈ 0.6 µM) | 0.0007 (≈ 0.0021 µM) | 2 (≈ 6 µM) | > 200 | 0.004 (≈ 0.012 µM) | 0.004 (≈ 0.012 µM) | 40 (≈ 120 µM) | > 400 | > 100 | > 100 | 8 (≈ 24 µM) | 30 (≈ 90.1 µM) | 70 (≈ 210 µM) | MIC (E6SM [19]): 300 µg/mL (≈ 901 µM); Ki (Mus musculus): 23 µM; IC50 (HEL [20]): 0.0015 µg/mL (≈ 0.0045 µM)
3 | OCC1OCC(n2cnc3c(O)ncnc32)CC1O (stereo not drawn) |  |  |  |  |  |  |  |  | 300 (≈ 1130 µM) |  |  |  |  |  |  |  | MIC (E6SM [21]): > 400 µg/mL; IC50 (HEL [22]): 25 µg/mL (≈ 93.9 µM); IC50 (HEL [23]): > 40 µg/mL; IC50 (HEL [24]): > 40 µg/mL; MIC (E6SM [25]): 300 µg/mL (≈ 1130 µM); CC50 (HEL [26]): > 50 µg/mL; IC50 (HEL [27]): > 40 µg/mL; MIC (E6SM [28]): > 400 µg/mL; MIC (E6SM [29]): > 400 µg/mL; MIC (E6SM [30]): 300 µg/mL (≈ 1130 µM); MIC (E6SM [31]): 300 µg/mL (≈ 1130 µM); MCC (E6SM [32]): > 400 µg/mL; IC50 (HEL [33]): > 40 µg/mL; IC50 (HEL [34]): > 40 µg/mL; MIC (E6SM [35]): > 400 µg/mL
